# Source: PubChem BioAssay
# A selection: hits, their analogues and other compounds. The true share with any hit is near 4.7%.
# MrgX1 antag = human MrgX1 receptor antagonism, primary screen; MRGX1-HEK293 calcium flux, Fluo-4, BAM8-22 antagonism; hits give low values; 310,000 compounds, 1.3% hits; B-score at 10 µM; AID 588676;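 active = calcium-response B-score plate-corrected more than 3 library SD below zero, starting fluorescence within 5 deviations, no agonist response on first addition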;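 note: peak minus trough fluorescence over baseline after final BAM8-22 challenge near maximal dose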
# Cl transport mod = modulates chloride dependent transport by human KCC2. Q9H2X9. KCC2 cells, thallium flux FluoZin-2 fluorescence. B-score of Tl+ flux slope (higher = more flux/activation; lower = inhibition) at 10 µM. 190,000 compounds, 2.2% hits;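 active = thallium flux slope and its plate-corrected score both differing from the plate sample mean at a set confidence after two filtering rounds, in either direction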;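 note: slope of fluorescence scaled to starting intensity during 10 to 20 s after thallium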
# MrgX1 ag = human MrgX1 receptor agonism, primary screen; MrgX1-HEK293 cells, Fluo-4 calcium fluorescence, agonist mode; hits give high values; B-score at 10 µM; 310,000 compounds, 0.44% hits;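 active = calcium response B-score plate-corrected fluorescence ratio at least 3 library SD, with starting fluorescence B-score inside 5 SD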
#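 Assay system: MrgX1-expressing HEK293 cells / Amount: fifteen thousand cells per well / Doses: test compound in the initial addition of three / Timing: cells plated overnight, dye loaded 0.5 h 37 °C, 0.5 h room temperature / Technique: kinetic calcium dye fluorescence, Fluo-4 NW / Control set: positive and negative controls per plate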
# RGS4 inh = inhibitors of human RGS4; HEK293 M3R/RGS4 inducible, Fluo-4 calcium flux; hits give high values; triggered by carbachol at its EC20; B-score at 10 µM; 310,000 compounds, 0.45% hits; AID 463165;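 active = B-score, a plate-corrected calcium signal, over three deviations above library mean, with baseline fluorescence within five deviations of library mean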;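 note: RGS4 expression induced by doxycycline in cells with stable M3 receptor; B-score is computed from the integrated fluorescence ratio over baseline after carbachol; higher B-score means a larger calcium signal and so more RGS4 inhibition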
# RGS4 act = RGS4 potentiation or activation. HEK293 M3R/inducible RGS4, carbachol calcium flux Fluo4; hits give low values. B-score at 10 µM. 310,000 compounds, 0.92% hits. AID 463111;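 active = B-score of the integrated calcium signal more than 4 SD below the library mean, with starting fluorescence not abnormally high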;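 note: negative B-score means reduced calcium response which marks RGS4 activation or potentiation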
#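 Detection: kinetic calcium fluorescence imaging with Fluo4-AM dye, 2 µM / Material: HEK293 cells with stable M3R and inducible RGS4 / Schedule: recording 10 s baseline at 1 Hz, 100 s post-agonist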
# MrgX1 allo act = human MrgX1 positive allosteric modulation, primary screen; B-score at 10 µM; AID 588675; MrgX1-HEK293, Fluo-4 calcium flux, FDSS; hits give high values; Q96LB2; 310,000 compounds, 0.63% hits;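 active = plate-corrected calcium response at least 3 library SD above typical, normal starting fluorescence, not activating the receptor alone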;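 note: compound read alongside a low EC10 to EC30 dose of BAM8-22 agonist; peak minus trough fluorescence over baseline measured at the second addition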
# Starred values were filed as active, the others as inactive; i = inactive; x = not tested or not shown.
SMILES,MrgX1 antag,Cl transport mod,MrgX1 ag,RGS4 inh,RGS4 act,MrgX1 allo act
S=c1[nH]c(-c2ccccc2)cn1/N=C/c1ccncc1,i,1.8,i,i,i,i
CCCCN(CCCNC(=O)c1c(C)cc(=O)oc1C)c1ccccc1,-7.9*,x,i,i,i,i
COc1ccc(/C=C/C(=O)Nc2sc3c(c2C(=O)NCc2cccnc2)CCCC3)cc1,i,-0.96,i,i,-8.7*,i
O=C(O)c1ccc(/C=C2/SC(=S)N(Cc3ccccc3)C2=O)cc1,i,x,i,i,i,i
COc1ccc(/C=C/C(=O)Nc2ccccc2C)cc1S(=O)(=O)N1CCOCC1,i,0.0092,i,i,i,8*
COP(=O)(OC)c1nc(-c2ccc([N+](=O)[O-])cc2)oc1N1CCCCC1,i,x,33*,i,i,i
CC(=O)N(C)c1ccc(NC(=O)Nc2ccc(C)c(C)c2)cc1,i,0.041,i,i,-7.4*,i
COc1cccc(NC(=O)CCc2c(C)nc3nc(CNC(=O)c4cccc(F)c4)nn3c2C)c1,i,x,i,i,i,i
COc1ccc(OC)c(-c2oc3ccccc3c(=O)c2O)c1,i,6.8*,i,i,i,i
NC(=O)N/N=C/c1ccccc1OCC(=O)NCc1ccccc1,-4.8*,0.41,i,i,i,i
COc1ccc(N2CCN(C(=O)CCS(=O)(=O)c3ccc4c(c3)CCN4C(=O)C3CC3)CC2)cc1,i,x,i,i,i,i
CC(NS(=O)(=O)c1ccc(F)cc1)C(=O)Nc1ccc2c(c1)OCCO2 (centres undefined),i,x,i,i,i,i
CC(=O)O/N=C1\C(=O)N(Cc2ccc(C)cc2)c2ccccc21,x,-0.34,x,x,x,x
O=C(NCCN1C(=O)S/C(=C\c2ccc(OC(F)F)cc2)C1=O)[C@@H]1CCCN1C(=O)c1cccs1,i,-1.6,i,i,i,8.2*
COc1ccc(NC(=O)/C(C#N)=C\c2ccc(N3CCOCC3)o2)cc1,i,i,i,i,-8.6*,i
O=C(c1cccc(C(=O)N(c2ccccn2)C2CCCCC2)c1)N(c1ccccn1)C1CCCCC1,-6.8*,0.021,i,i,i,i
COc1cc(/C=N/Nc2snc(SC)c2C#N)cc(OC)c1OC,i,-0.81,i,i,i,i
O=C1NC(O)(c2ccccc2)Oc2ccccc21 (centres undefined),i,x,i,i,i,i
CCCCc1ccc(N=N/C(C(=O)Nc2ccccc2OC)=C(/C)O)cc1,-9.1*,-0.22,i,i,i,i
COCCN(C(=S)Nc1cccc(C)c1)C(C)c1cccs1 (centres undefined),i,0.036,i,i,i,i
COc1ccc(NS(=O)(=O)c2cn(C)cn2)cc1,i,-0.1,i,i,i,i
CCOc1ccc(NC(=O)[C@@H]2CCC(=O)N2C2OC(=O)c3ccccc32)cc1 (some centres undefined),i,x,i,i,i,i
COc1ccc(Nc2nc(-c3cccc(OC)c3O)nc3ccccc23)cc1,i,x,i,i,-7.6*,i
COc1cc(NC(=O)c2ccccc2-c2ccccc2)cc(OC)c1OC,i,0.047,i,i,i,i
Cc1nn(-c2ccccc2)c(N2CCCC2)c1/C=N/NC(=O)c1ccccc1O,-7.2*,-0.66,i,i,i,i
SMILES,MrgX1 antag,Cl transport mod,MrgX1 ag,RGS4 inh,RGS4 act,MrgX1 allo act
Cc1ccc(NC(=O)CSC(C)c2nc3ccccc3c(=O)[nH]2)cc1 (centres undefined),i,x,i,i,i,i
Oc1ccc(-c2n[nH]c(=S)n2Cc2ccco2)cc1,i,1.4,i,i,i,i
CCn1c(SCC(N)=O)nc2c(c1=O)C1(CCCC1)Cc1ccccc1-2,i,3.6*,i,i,i,i
COc1ccc(NC(=O)NC2(C(=O)N3CCCCC3)CCCCC2)cc1,i,x,i,i,i,i
COc1ccc2cc3cc(C(=O)NCCN4CCN(c5ccccc5F)CC4)oc3nc2c1,i,x,i,i,i,i
CCN1CCc2c(sc(NC(=O)c3ccc(S(=O)(=O)N4CCCCCC4)cc3)c2C(=O)NC)C1,i,x,i,i,i,i
CN=c1scc(-c2cccs2)n1/N=C/c1ccc(O)c(O)c1O,i,-2.2,i,i,i,14*
O=C(N/N=C\c1ccc(Cl)s1)c1cccs1,i,19*,i,i,i,i
O=C(NC(=S)Nc1ccccn1)c1ccco1,i,10*,i,i,i,i
O=c1ccnc(Sc2ncccc2[N+](=O)[O-])[nH]1,-5*,0.49,i,i,i,i
COc1cc([N+](=O)[O-])cc(/C=C2/SC(=S)N(Cc3ccccc3)C2=O)c1O,i,x,43*,i,-7.6*,i
CC1CCN(C(=O)C(C)NCc2ccc(F)cc2)CC1 (centres undefined),i,x,i,i,i,i
O=C(NCCc1ccccc1)C1CCC(CNc2c(N3CCCCC3)c(=O)c2=O)CC1 (centres undefined),i,-2.9,i,i,i,i
Nc1ncnc2c1ncn2[C@@H]1O[C@H](COP(=O)(O)OP(=O)(O)OP(=O)(O)O)[C@@H](O)[C@H]1O,i,x,45*,x,x,i
Cc1noc(C)c1S(=O)(=O)N(CC(=O)NC(C)c1ccccc1)c1ccc(C(C)C)cc1 (centres undefined),i,x,i,i,i,i
Cc1csc(=O)n1CCC(=O)OCC(=O)Nc1ccc(Cl)cn1,i,x,i,i,i,i
CCOc1ccc(N(C)S(=O)(=O)c2cc(-c3cc(C)no3)ccc2C(C)C)cc1,-4.8*,x,i,i,i,i
O=C(Nc1nnc(CC2=CCCCC2)s1)Nc1ccccc1F,i,0.86,i,i,i,i
Cc1ccc(/C=N/NC(=O)c2cccc(S(=O)(=O)Nc3ccccc3Cl)c2)s1,i,0.18,i,i,i,11*
